Sampled rows, rich in hits. Any-hit rate of the full collection: about 1.7%.
IMP-1 inh: blocks Pseudomonas aeruginosa IMP-1 metallo-beta-lactamase; inhibition, % at 5.6 µM; actives 0.45% (n = 290,000); purified IMP-1, nitrocefin hydrolysis, epi-absorbance fluorescence;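 active = inhibition above the mean plus 3 SD of all compounds in the same screening run, cut at about 4.5% in these data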;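 note: 0% = IMP-1 with DMSO and 100% = DMSO wells lacking enzyme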
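System: Purified recombinant IMP-1 metallo-beta-lactamase enzyme | Measured by: Fluorescence quenching readout, ex 480/em 530 nm | Replication: Singlicate | Incubation: 15 min preincubation plus 25 min reaction at 25 °C | Evaluation: Percent inhibition from optical density relative to buffer-blank wells | Benchmarks: DMSO with and without IMP-1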
PolyA inhibitor: blocks polyadenylation in yeast reporter cells | activity score, % at 12 µM | S. cerevisiae SKY197-pL101 polyadenylation reporter, beta-gal luminescence; efflux-impaired pdr1/pdr3 knockout yeast; score 100 = 6 SD above DMSO | actives 0.02% (n = 300,000);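 active = lowest replicate activity score at least 50, where 100 means six control SD above control mean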;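 note: yeast exposed to compound for 9 h at 30 °C; higher score means more reporter readthrough which indicates perturbed polyadenylation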
Neddyl block: inhibitors of human cullin neddylation; P61081+Q13564; TR-FRET cullin neddylation, biochemical; calls only at 25 µM; actives 0.58% (n = 360,000); in the data active = inhibition above about 36%
Target sequence (P61081 whole entry, looked up): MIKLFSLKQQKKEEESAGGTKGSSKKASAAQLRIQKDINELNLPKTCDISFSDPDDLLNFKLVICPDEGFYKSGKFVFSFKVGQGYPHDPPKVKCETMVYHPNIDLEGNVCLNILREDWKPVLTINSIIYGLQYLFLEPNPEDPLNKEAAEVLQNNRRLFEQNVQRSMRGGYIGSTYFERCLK
Target sequence (Q13564 whole entry, looked up): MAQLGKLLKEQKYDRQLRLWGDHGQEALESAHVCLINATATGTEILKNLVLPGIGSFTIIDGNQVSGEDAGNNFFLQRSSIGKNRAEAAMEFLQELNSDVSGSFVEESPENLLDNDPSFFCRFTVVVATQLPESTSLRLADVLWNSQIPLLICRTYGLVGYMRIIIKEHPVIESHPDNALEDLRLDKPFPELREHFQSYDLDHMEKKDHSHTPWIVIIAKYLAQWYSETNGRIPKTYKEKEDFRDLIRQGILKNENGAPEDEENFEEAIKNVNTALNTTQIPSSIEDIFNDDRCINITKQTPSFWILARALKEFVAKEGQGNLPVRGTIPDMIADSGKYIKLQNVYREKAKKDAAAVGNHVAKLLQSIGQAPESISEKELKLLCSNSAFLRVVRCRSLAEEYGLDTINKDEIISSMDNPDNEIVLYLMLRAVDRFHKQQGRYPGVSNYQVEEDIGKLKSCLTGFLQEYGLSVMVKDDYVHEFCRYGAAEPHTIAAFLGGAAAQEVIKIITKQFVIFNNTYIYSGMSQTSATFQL
VIM-2 inh: blocks Pseudomonas aeruginosa VIM-2 metallo-beta-lactamase; actives 0.89% (n = 290,000); inhibition, % at 5.6 µM; AID 1527; purified VIM-2, nitrocefin hydrolysis, epi-absorbance fluorescence;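 active = inhibition above the mean of all tested compounds plus 3 SD, cutoff set per screening run, cut at about 7.5% in these data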;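 note: red hydrolysis product quenches plate fluorescence so inhibitors raise well fluorescence; 0% = enzyme with DMSO and 100% = DMSO without enzyme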
procasp7 counter: activates human procaspase-7, counter-screen for procaspase-3 activators; P55210; recombinant procaspase-7, Ac-DEVD-pNA absorbance 405 nm; D23A/D198A/D206A triple mutant, cannot self-cleave; scale: DMSO 0, 5 µM enzyme 100; activation, % at 8.5 µM; actives 0.093% (n = 330,000);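 active = percent activation above the screen-wide mean plus 3 SD, cut at about 25% in these data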
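System: Procaspase-7 triple mutant (PC-7 D3A); measure: % activation from two-timepoint absorbance difference, scaled to controls; times: 1 h compound preincubation, 2 h substrate cleavage, 25 °C; also added: Ac-DEVD-pNA substrate, 400 µM as added; measured by: Epi-absorbance of released pNA at 405 nm, two timepoints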
procasp3 activ: activates human procaspase-3; P42574; recombinant procaspase-3 D3A, Ac-DEVD-pNA absorbance 405 nm; actives 0.11% (n = 330,000); activation, % at 8.5 µM;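 active = activation above the mean of all tested compounds plus 3 SD, cut at about 21% in these data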;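 note: 0% = DMSO alone and 100% = DMSO wells spiked with extra 5 µM PC-3 D3A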
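Assay system: Procaspase-3 D3A mutant, all three cleavage aspartates alanine. Buffer or medium: Zinc-free HEPES saline buffer with Triton X-100. Times: 1 h compound preincubation, 2 h substrate hydrolysis at 25 °C. Measured by: 405 nm absorbance of p-nitroaniline, reads at 0 and 120 min. Read-out basis: percent activation relative to control range. Replicates: singlicate.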
The depositor's hits bear a star; i = inactive; ? = inconclusive; · = no result given; + = active, no number.

SMILES	IMP-1 inh	PolyA inhibitor	Neddyl block	VIM-2 inh	procasp7 counter	procasp3 activ
NNC(=O)c1csc(-c2ccccc2)n1	-3.3	-12.5	i	-3.0	1.1	-1.1
CCN=C1S/C(=C\c2ccc(Sc3ccc(Cl)cc3)o2)C(=O)N1CC	-1.2	3.9	+	-4.7	-2.3	-8.7
C(=N\c1ncnc2sccc12)/NOCc1ccccc1	-0.1	95.4*	i	1.3	1.1	-6.2
CC1CCc2c(c3ccccc3n2C(=O)CCl)C1 (stereo unspecified)	-0.6	-6.9	i	4.8	-0.9	-4.6
c1cncc(-c2nc(NCc3ccco3)c3ccccc3n2)c1	-0.3	-17.6	i	-1.6	-3.4	-2.7
CC(C)Cc1nnc(NC(=O)CCC(=O)N2CCN(Cc3ccc(Cl)cc3)CC2)s1	-1.1	13.4	i	-4.6	7.2	-6.6
CC1CCCN(S(=O)(=O)c2ccc(NC(=O)C3CCN(C(=O)c4ccco4)CC3)cc2)C1 (stereo unspecified)	-1.6	0.8	i	-3.0	8.0	2.9
Cc1cccn2c(=O)c3cc(C(=O)NCCN4CCOCC4)c(=N)n(CCc4ccccc4)c3nc12	-3.8	14.2	·	-0.1	-10.7	-13.2
O=C(OCCNc1nc(-c2ccccc2)nc2ccccc12)c1ccncc1	-5.1	6.7	i	9.6*	5.4	3.7
Cc1ccc(C)c(N(CC(=O)NC2CCCCC2)C(=O)c2csnn2)c1	-0.6	-0.5	i	-1.0	7.7	0.3
COc1cc(OC)cc(-c2sc3ccc(OC)cc3c2C#CCO)c1	·	·	i	·	6.3	-8.0
CCCCc1cc(=O)oc2cc(C)cc(OCC(=O)NCc3ccncc3)c12	-2.0	-11.3	·	1.6	-3.1	3.3
O=C(O)C1CSC2c3ccccc3C(=O)N12 (stereo unspecified)	10.5*	-7.6	i	-3.0	9.1	-9.5
COc1cccc(/C=N/NC(=O)c2ccc(CN3c4cccc5cccc(c45)S3(=O)=O)cc2)c1	-2.5	-12.2	·	-3.0	5.7	-2.4
CCOC(=O)c1cnc2ccccc2c1NCCO	-2.0	?	i	-1.3	7.6	-4.8
CCOc1cc(C(N)=O)cc(Br)c1OC	4.6*	-12.5	i	1.8	5.3	-2.8
CCCCCCC(=O)Nc1cc2c(C)cc(=O)oc2cc1C	-0.7	0.0	i	0.7	1.7	4.3
COc1ccc(CCC(=O)Nc2nnc(C(F)(F)F)s2)cc1	8.7*	-6.5	i	-2.9	1.7	2.3
Cc1ccc(-c2cc(C(=O)OCC(=O)NC3CC3)c3ccccc3n2)cc1	·	·	+	·	-3.0	-0.9
Nc1c(C(=O)NCc2ccccc2)c2nc3ccccc3nc2n1-c1ccc2c(c1)OCO2	-1.9	1.0	·	-2.1	6.2	7.6
O=C1C2CC=C(Cl)CC2C(=O)N1CCc1ccccc1 (stereo unspecified)	6.9*	-13.5	i	-1.2	2.4	-2.4
CN(C)CCn1c(SCc2ccccc2C#N)nc2c(sc3ccccc32)c1=O	2.5	-28.2	+	10.4*	1.7	11.1
Cc1ccc(SC(C)C(=O)Nc2ncn[nH]2)cc1 (stereo unspecified)	39.3*	0.6	i	-5.6	3.2	-0.7
COc1ccc(/C=N/NC(=O)c2cnccn2)c(OC)c1OC	-1.0	5.8	i	-0.6	7.1	-2.5
COc1cc(-c2cc(C(=O)N3CCCCCC3)c3ccccc3n2)cc(OC)c1OC	·	·	+	·	·	·
SMILES	IMP-1 inh	PolyA inhibitor	Neddyl block	VIM-2 inh	procasp7 counter	procasp3 activ
Cc1cc(C)n(-c2ccc(C(=O)Nc3ccc(C)c(S(=O)(=O)N(C)C)c3)cc2)n1	-4.3	11.1	i	-4.7	0.6	5.8
CCN(CC)S(=O)(=O)c1ccc(O)c(NC(=O)c2cc(-c3cc(OC)c(OC)c(OC)c3)nc3ccccc23)c1	0.1	12.2	+	-0.7	-15.6	-14.4
N/C(=N\N=Cc1ccc2c(c1)OCO2)NN=Cc1ccc2c(c1)OCO2	·	·	+	·	·	·
Cc1cc(NS(=O)(=O)c2ccc(NC(=O)c3cc4ccccc4o3)cc2)nc(C)n1	0.4	20.8	i	-0.7	-0.7	8.5
Cc1ccc2c(c1)COc1c3ccc(C(=O)N[C@@H](CO)C(C)C)cc3nn1-2	·	7.7	·	·	-1.5	0.4
COc1cccc(N2CCN(c3ncnc4c3[nH]c3ccc(F)cc34)CC2C)c1 (stereo unspecified)	-0.3	-9.8	+	0.9	-0.5	-3.8
c1cc2c3c(cccc3c1)NC1(CCCCCC1)N2	-2.4	-10.7	i	-2.8	-9.6	11.1
CCCCOCCCNC(=O)C[C@@H]1C[C@@]2(C(=O)OCC)CCC=C2N(CCC2=CCCCC2)C1=O	·	·	i	·	·	·
COc1ccc(CCN2CC(C(=O)N(C)CCn3nc(C)cc3C)CCC2=O)cc1 (stereo unspecified)	-2.5	-2.6	i	1.0	-3.7	2.9
CN(C)S(=O)(=O)Oc1ccc(C(=O)Nc2cccc(Cl)c2)cc1	0.0	-10.5	i	-1.0	-8.0	6.6
Cc1ccc(C)c(S(=O)(=O)N2CCN(C(=O)[C@H](C)N3C(=O)C4CC=CCC4C3=O)CC2)c1 (stereo partly specified)	·	·	i	·	-1.9	1.3
O=S(=O)(c1cccs1)N1CN(Cc2cccs2)c2nc3ccccc3nc21	-1.2	0.8	+	-1.6	6.7	4.1
Cc1ccc(-c2cc(C(F)(F)F)n3nc(C(=O)NCCCn4ccnc4)cc3n2)cc1C	-1.8	7.8	+	3.8	3.6	19.5
Cc1cc2ccccc2n2c(SCC(=O)N3CCOCC3)nnc12	-3.6	17.5	i	8.0*	-1.2	1.9
Cc1ccc2nc3c(cc(C(=O)NCC4CCCO4)c(=N)n3C3CCCC3)c(=O)n2c1 (stereo unspecified)	-4.9	-8.6	·	7.9*	-12.2	-12.4
COC(=O)c1ccc(COc2ccccc2/C=N/Nc2cccc(C(=O)O)c2)cc1	-4.1	·	i	-1.5	·	·
CC(C)N1CCc2c(sc(NC(=O)c3ccc4ccccc4c3)c2C(N)=O)C1	1.7	-4.5	+	0.5	-1.4	4.5
COc1ccc(/C=C2/SC(=S)N(c3ccc(S(=O)(=O)Nc4nccs4)cc3)C2=O)cc1	-1.9	-6.3	+	-1.8	-23.7	-17.8
Cc1ccc2cc(C#N)c(N3CCN(C)CC3)nc2c1	0.9	6.3	i	3.5	-2.4	3.1
Cc1cc(C)n2nc(C(=O)Nc3ccc4c(c3)OCO4)cc2n1	4.7*	-15.7	i	0.5	-4.1	-4.6
